The list is not random: actives were taken first. Their share in the collection is about 2.5%.
RORA act: activators of human nuclear receptor RORA | P35398 | CHO-K1 Gal4-RORA LBD luciferase reporter, luminescence; percent increase over mock-subtracted basal signal | activation, % at 10 µM | 65,000 compounds, 1.5% hits | AID 560;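 active = activation above the mean of all tested compounds plus 3 SD, cut at about 49% in these data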
SF-1 act: SF-1 (human) activation | AID 522 | 65,000 compounds, 1.9% hits | CHO-K1 Gal4-SF-1 LBD luciferase reporter; % increase over DMSO SF-1-specific signal | activation, % at 10 µM | Q13285;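 active = activation above the mean activation of all tested compounds plus 3 SD, cut at about 50% in these data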
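Test system: transient Gal4-SF-1 LBD reporter, CHO-K1; Amount: 4,000 CHO-K1 cells per well; Doses: 10 µM only; Timing: compound exposure 20 h at 37 °C; Signal: luciferase light emission; Read-out basis: percent activation relative to DMSO median and mock-transfected background; Control set: DMSO negative control and −SF1 background wells; Replicates: one test per compound.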
ROCK2 inh: ROCK2 (human) kinase inhibition | AID 604 | O75116 | 60,000 compounds, 0.35% hits | purified ROCK2, Kinase-Glo ATP depletion luminescence | inhibition, % at 6 µM;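 active = inhibition above the screen-wide mean inhibition plus 3 SD, cut at about 18% in these data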
PKA kinase inh: blocks human protein kinase A activity; inhibition, % at 6 µM; PKA Kemptide phosphorylation, Kinase-Glo ATP luminescence; AID 524; 65,000 compounds, 0.1% hits; P17612;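 active = inhibition above the screen-wide mean inhibition plus 3 SD, cut at about 21% in these data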
MT1-MMP txn act: MT1-MMP promoter transcription activation. HT1080 MT1-MMP promoter luciferase reporter, luminescence, overnight; hits give high values. activation factor at 10 µM. 86,000 compounds, 0.16% hits;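 active = activation factor of at least 2 for MT1-MMP transcription at 10 µM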
JNK3 inh: blocks human JNK3 kinase activity. purified JNK3 kinase activity, HTS. inhibition, % at 8 µM. 60,000 compounds, 0.61% hits. P53779; in the data active = inhibition above about 17%
Hits are given with their value; 0 = inactive; - = not tested or not shown.

SMILES	RORA act	SF-1 act	ROCK2 inh	PKA kinase inh	MT1-MMP txn act	JNK3 inh
CCOc1ccc(S(=O)(=O)Nc2ccc(S(=O)(=O)N3CCCC3)cc2)cc1	-	-	-	-	0	-
O=C(Nc1scc(-c2ccc(F)cc2)c1C(=O)O)c1ccco1	0	0	0	0	0	0
Cc1nc(NC(=O)c2ccco2)sc1C(=O)Nc1ccc(Br)cc1	0	0	0	0	0	0
O=C(Nc1ccccc1-c1nc2ccccc2o1)c1ccc2c(c1)OCCO2	0	0	0	0	0	0
CCOC(=O)c1cc2c(=O)n3cccc(C)c3nc2n(CCc2ccc(OC)c(OC)c2)c1=N	0	0	0	0	0	0
O=C(Nc1ccc2c(c1)OCO2)c1c(Cl)nc2sccn12	0	66.1	-	0	0	-
CCC/C=C(\CCC)C(NS(=O)(=O)c1ccccc1)c1ccc(C(F)(F)F)cc1 (stereo not given)	-	-	-	-	0	-
Nc1nc2c(s1)CCc1c-2cnn1-c1ccccc1	0	91	0	0	0	0
COc1ccc(Cc2nnc(NC(=O)c3cccs3)s2)cc1	50.6	0	0	0	0	0
Cc1nn(-c2ccccc2)c2c1C(O)n1c(nc3ccccc31)S2 (stereo not given)	0	0	0	0	0	18.6
CC1=C(C(=O)OC2CCCCCCC2)C(c2ccc(O)cc2)NC(=O)N1 (stereo not given)	0	0	0	0	0	21.6
Clc1ccc(-n2ncc3c(NCc4ccco4)ncnc32)cc1	65	76	0	0	0	0
O=C(COc1ccccc1Cl)Nc1ccc(Cl)cn1	62	74	0	0	0	0
Cc1c(Br)cc(C(=O)NCc2ccco2)c(C)c1C	0	0	0	0	0	0
CC(C)(C)n1ncc2c(=O)n(CC(=O)c3ccc(Cl)cc3)cnc21	59	87	0	0	0	0
C/C(=N\O)c1c(C)c2ccccc2n1C	0	0	0	0	0	0
C=CCOn1c(=O)c(C)[n+]([O-])c2ccccc21	0	0	0	0	0	0
Cc1c(C(=O)Nc2ccc(Cl)cn2)oc2ccccc12	0	0	0	0	2.1	0
O=c1c2ccccc2nnn1CSc1nnc(COc2ccc(Cl)cc2)n1Cc1ccco1	0	56	0	0	0	0
CCCSc1nnc(NC(=O)Nc2ccc(F)cc2)s1	0	0	0	0	0	0
COc1ccccc1NC(=O)N1CCN(c2ncccn2)CC1	0	0	0	0	0	0
CCC(C)(C)NC(=O)C(c1ccncc1)N(Cc1ccc(C)cc1)C(=O)c1csnn1 (stereo not given)	-	-	-	-	0	-
Cn1c(CSCc2ccc(Cl)c(Cl)c2)nnc1SCC(=O)Nc1nccs1	0	0	25.4	0	0	0
COCCNC(=O)c1csc2c1CCCC2	0	0	0	0	0	0
CN(C)S(=O)(=O)c1ccc(C(=O)Nc2ccccn2)cc1	0	0	0	0	0	0
SMILES	RORA act	SF-1 act	ROCK2 inh	PKA kinase inh	MT1-MMP txn act	JNK3 inh
CCOC(=O)c1cc(-c2ccccc2)sc1N	0	0	0	0	0	0
[O-][n+]1c2c(c3c4non(O)c4ccc31)CCCC2	-	-	-	-	0	-
Cc1ccc(C(=O)Nc2ncc(Cc3ccccc3)s2)o1	0	61	0	0	0	0
Cc1sc(NC(=O)c2cccs2)nc1-c1ccccc1	0	0	0	0	0	0
O=C(Nc1cccnc1)c1cccnc1	0	0	0	0	0	0
NC(=O)c1c(-c2cccs2)csc1N	0	0	21	0	0	0
CC1CCCCN1Cc1nc2c(c(=O)n(C)c(=O)n2C)n1Cc1cccc2ccccc12 (stereo not given)	0	0	0	0	0	0
N#CCCC12CCCCC1=Nc1ccccc12 (stereo not given)	0	0	0	0	0	19.0
COCc1cc(C)nc2sc(C(=O)OC)c(N)c12	0	0	0	0	0	0
Cc1ccccc1-c1nnc(SCc2ccccc2F)o1	75	90	0	0	0	0
CNc1sc(C(=O)c2ccccc2F)c(N)c1-c1nc2ccccc2s1	-	-	-	-	2.1	-
O=C(OCc1nc2ccccc2s1)C1CCN(S(=O)(=O)c2cccs2)CC1	0	0	0	0	0	0
O=C(Nc1ccc2c(c1)OCO2)c1cnn2cccnc12	61.4	70.3	0	0	0	0
